Data: ChEMBL document CHEMBL1148487, “Chemical and functional identification and characterization of novel sulfated alpha-conotoxins from the cone snail Conus anemone” (J Med Chem, 2004)
Residues, ends and D or L forms follow the SMILES beside them.

Key:
[1] = Inhibition ratio of rat alpha 3 beta 2 nicotinic acetylcholine receptor (nAChR) to that of at alpha 7 nicotinic acetylcholine receptor (nAChR)
[2] = molecular target: Neuronal acetylcholine receptor; alpha3/beta2 (Rattus norvegicus, UniProt P04757+P12390); test: Inhibition of rat Nicotinic acetylcholine receptor alpha3-beta2 expressed in Xenopus Oocytes; format: cell-based
Summary of the method: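 Rat nAChR subunit cRNAs (50 nL, 5–50 ng/µL) injected into Xenopus oocytes, kept at 19 °C in ND96 pH 7.4 with gentamycin; two-electrode voltage clamp at −70 mV, 2–10 days post-injection. Peptide added to static bath, 3–10 min before agonist; sub-1 nM also perfused 10–15 min. IC50 from fitted concentration–response curves with Hill slope.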

Neuronal acetylcholine receptor; alpha3/beta2, sequence (P04757 whole entry, the tested form may be a part): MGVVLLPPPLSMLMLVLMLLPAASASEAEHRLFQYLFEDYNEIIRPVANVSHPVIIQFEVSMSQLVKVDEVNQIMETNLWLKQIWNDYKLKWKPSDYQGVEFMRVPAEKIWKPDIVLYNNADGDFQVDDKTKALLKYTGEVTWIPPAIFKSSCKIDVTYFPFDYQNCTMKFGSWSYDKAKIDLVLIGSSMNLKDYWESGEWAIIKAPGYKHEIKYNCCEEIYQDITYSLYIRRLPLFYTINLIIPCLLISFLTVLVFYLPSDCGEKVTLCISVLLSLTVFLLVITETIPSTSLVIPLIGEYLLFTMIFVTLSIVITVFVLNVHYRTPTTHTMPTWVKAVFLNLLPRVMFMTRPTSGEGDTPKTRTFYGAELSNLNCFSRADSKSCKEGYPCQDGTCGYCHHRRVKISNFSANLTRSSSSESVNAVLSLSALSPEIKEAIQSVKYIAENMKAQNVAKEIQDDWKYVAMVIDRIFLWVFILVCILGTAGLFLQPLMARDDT
Neuronal acetylcholine receptor; alpha3/beta2, sequence (P12390 whole entry, the tested form may be a part): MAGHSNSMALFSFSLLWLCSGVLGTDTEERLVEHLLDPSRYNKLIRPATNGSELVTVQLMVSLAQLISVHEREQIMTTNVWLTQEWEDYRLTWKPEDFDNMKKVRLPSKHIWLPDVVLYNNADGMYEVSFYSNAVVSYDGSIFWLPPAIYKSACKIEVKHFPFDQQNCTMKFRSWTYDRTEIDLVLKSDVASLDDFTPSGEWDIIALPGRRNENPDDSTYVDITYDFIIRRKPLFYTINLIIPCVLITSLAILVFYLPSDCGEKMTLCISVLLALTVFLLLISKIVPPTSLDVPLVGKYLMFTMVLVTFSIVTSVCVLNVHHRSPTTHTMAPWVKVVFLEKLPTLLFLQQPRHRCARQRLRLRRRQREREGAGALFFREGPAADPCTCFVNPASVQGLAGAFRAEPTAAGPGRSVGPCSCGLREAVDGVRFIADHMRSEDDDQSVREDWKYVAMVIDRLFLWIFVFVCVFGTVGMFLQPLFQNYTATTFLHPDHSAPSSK

SMILES: CC(C)C[C@@H](NC(=O)[C@@H](CO)NC(=O)[C@@H](CS)NC(=O)[C@@H](CS)NC(=O)CN)C(=O)N1CCC[C@H]1C(=O)N1CCC[C@H]1C(=O)N[C@@H](CS)C(=O)N[C@@H](C)C(=O)N[C@@H](C)C(=O)N[C@@H](CC(N)=O)C(=O)N[C@@H](CC(N)=O)C(=O)N1CCC[C@@H]1C(=O)N[C@@H](CC(=O)O)C(=O)N[C@@H](Cc1ccc(O)cc1)C(=O)N[C@@H](CS)C(N)=O
- Ratio [1]: 7.9
- IC50 [2]: 99 nM

SMILES: CC(C)C[C@@H](NC(=O)[C@@H](CO)NC(=O)[C@@H](CS)NC(=O)[C@@H](CS)NC(=O)CN)C(=O)N1CCC[C@H]1C(=O)N1CCC[C@H]1C(=O)N[C@@H](CS)C(=O)N[C@@H](C)C(=O)N[C@@H](C)C(=O)N[C@@H](CC(N)=O)C(=O)N[C@@H](CC(N)=O)C(=O)N1CCC[C@@H]1C(=O)N[C@@H](CC(=O)O)C(=O)N[C@@H](Cc1ccc(S)cc1)C(=O)N[C@@H](CS)C(N)=O
- Ratio [1]: 0.04
- IC50 [2]: 9.6 nM

SMILES: CC[C@H](C)[C@H](N)C(=O)N[C@@H](CCCN=C(N)N)C(=O)N[C@@H](CC(=O)O)C(=O)N[C@@H](CC(C(=O)O)C(=O)O)C(=O)N[C@@H](CS)C(=O)N[C@@H](CS)C(=O)N[C@@H](CO)C(=O)N[C@@H](CC(N)=O)C(=O)N1CCC[C@H]1C(=O)N[C@@H](C)C(=O)N[C@@H](CS)C(=O)N[C@@H](CCCN=C(N)N)C(=O)N[C@H](C(=O)N[C@@H](CC(N)=O)C(=O)N[C@@H](CC(N)=O)C(=O)N1C[C@H](O)C[C@H]1C(=O)N[C@@H](Cc1c[nH]cn1)C(=O)N[C@H](C(=O)N[C@@H](CS)C(N)=O)C(C)C)C(C)C (HELM PEPTIDE1{I.R.D.[O=C(O)C(C[C@H](N[*:1])C(=O)[*:2])C(=O)O].C.C.S.N.P.A.C.R.V.N.N.[Hyp].H.V.C.[am]}$$$$V2.0)
- Ratio [1]: 0.2
- IC50 [2]: 10 nM
